Measurements taken from ChEMBL document CHEMBL1208737, “Synthesis and in vitro evaluation of N-alkyl-3-hydroxy-3-(2-imino-3-methyl-5-oxoimidazolidin-4-yl)indolin-2-one analogs as potential anticancer agents” (2010).

Tests used:
Assay type in all cases: functional
RXF 393 = assay: Growth inhibition of human RXF393 cells by sulforhodamine B assay
Outline: (§1)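 Five-dose response testing across a 57-line human tumour panel (leukemia, non-small cell lung, colon, CNS, melanoma, ovarian, renal, prostate, breast), done after a single-dose primary screen run per the NCI method. Effect plotted against log10 molar drug concentration for each cell line. GI50 is the concentration giving a 50% reduction in net protein increase versus control cells.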

NCI-H226 = assay: Growth inhibition of human NCI-H226 cells by sulforhodamine B assay; outline: as §1
BT-549 = assay: Growth inhibition of human BT549 cells by sulforhodamine B assay; outline: as §1
LOX IMVI = assay: Growth inhibition of human LOXIMVI cells by sulforhodamine B assay
Outline: (§2)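 Five-dose response testing across the 57-line human tumour panel. Growth effect was plotted against log10 drug concentration for each cell line. GI50 is the molar concentration giving a 50% reduction in net protein increase relative to untreated control cells. TGI (total growth inhibition) and LC50 (concentration lethal to 50% of cells) were read from the same curves.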

OVCAR-5 = assay: Growth inhibition of human OVCAR5 cells by sulforhodamine B assay; outline: as §1
COLO 205 = assay: Growth inhibition of human COLO205 cells by sulforhodamine B assay; outline: as §1
SK-MEL-5 = assay: Growth inhibition of human SK-MEL-5 cells by sulforhodamine B assay; outline: as §1
A498 = assay: Growth inhibition of human A498 cells by sulforhodamine B assay; outline: as §1
CAKI-1 = assay: Growth inhibition of human Caki1 cells by sulforhodamine B assay; outline: as §1
T47D = assay: Growth inhibition of human T47D cells by sulforhodamine B assay
Outline: (§3)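 Part of a 57-line human tumour cell panel run at five doses. Growth effect was plotted against log10 molar drug concentration for each cell line. GI50 is the concentration giving a 50% reduction in net protein increase relative to untreated control cells, read from the dose-response curve.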

OVCAR-3 = assay: Growth inhibition of human OVCAR-3 cells by sulforhodamine B assay; outline: as §1
[1] = Growth inhibition of human […] cells by sulforhodamine B assay; outline: as §1
PC-3 = assay: Growth inhibition of human PC3 cells by sulforhodamine B assay; outline: as §1
K562 = assay: Growth inhibition of human K562 cells by sulforhodamine B assay; outline: as §1
DU-145 = assay: Growth inhibition of human DU145 cells by sulforhodamine B assay; outline: as §1
786-0 = assay: Growth inhibition of human 786-0 cells by sulforhodamine B assay; outline: as §1
HCC 2998 = assay: Growth inhibition of human HCC2998 cells by sulforhodamine B assay; outline: as §1
UO-31 = assay: Growth inhibition of human UO31 cells by sulforhodamine B assay; outline: as §3
TK-10 = assay: Growth inhibition of human TK10 cells by sulforhodamine B assay; outline: as §3
KM12 = assay: Growth inhibition of human KM12 cells by sulforhodamine B assay; outline: as §1
CCRF-CEM = assay: Growth inhibition of human CCRF-CEM cells by sulforhodamine B assay; outline: as §1
SW-620 = assay: Growth inhibition of human SW620 cells by sulforhodamine B assay; outline: as §1
SNB-75 = assay: Growth inhibition of human SNB75 cells by sulforhodamine B assay; outline: as §1
NCI-H322M = assay: Growth inhibition of human NCI-H322M cells by sulforhodamine B assay; outline: as §1
EKVX = assay: Growth inhibition of human EKVX cells by sulforhodamine B assay; outline: as §1
MCF7 = assay: Growth inhibition of human MCF7 cells by sulforhodamine B assay; outline: as §1
MOLT-4 = assay: Growth inhibition of human MOLT4 cells by sulforhodamine B assay; outline: as §1
SF-268 = assay: Growth inhibition of human SF268 cells by sulforhodamine B assay; outline: as §1
M14 = assay: Growth inhibition of human M14 cells by sulforhodamine B assay; outline: as §1
[2] = Growth inhibition of human Hs 578T cells by sulforhodamine B assay; outline: as §1
SK-MEL-2 = assay: Growth inhibition of human SK-MEL-2 cells by sulforhodamine B assay; outline: as §1
UACC-62 = assay: Growth inhibition of human UACC62 cells by sulforhodamine B assay; outline: as §3
NCI-H23 = assay: Growth inhibition of human NCI-H23 cells by sulforhodamine B assay; outline: as §1
HCT-15 = assay: Growth inhibition of human HCT15 cells by sulforhodamine B assay; outline: as §1
MDA-MB-468 = assay: Growth inhibition of human MDA-MB-468 cells by sulforhodamine B assay; outline: as §1
SK-MEL-28 = assay: Growth inhibition of human SK-MEL-28 cells by sulforhodamine B assay; outline: as §1
Malme-3M = assay: Growth inhibition of human MALME-3M cells by sulforhodamine B assay; outline: as §1
IGROV-1 = assay: Growth inhibition of human IGROV1 cells by sulforhodamine B assay; outline: as §1
SF-295 = assay: Growth inhibition of human SF295 cells by sulforhodamine B assay; outline: as §1
SK-OV-3 = assay: Growth inhibition of human SKOV3 cells by sulforhodamine B assay; outline: as §1
MDA-MB-435 = assay: Growth inhibition of human MDA-MB-435 cells by sulforhodamine B assay; outline: as §1
UACC-257 = assay: Growth inhibition of human UACC257 cells by sulforhodamine B assay; outline: as §3
HOP-62 = assay: Growth inhibition of human HOP62 cells by sulforhodamine B assay; outline: as §1
HT-29 = assay: Growth inhibition of human HT-29 cells by sulforhodamine B assay; outline: as §1
OVCAR-4 = assay: Growth inhibition of human OVCAR4 cells by sulforhodamine B assay; outline: as §1
NCI-H460 = assay: Growth inhibition of human NCI-H460 cells by sulforhodamine B assay; outline: as §1
HCT-116 = assay: Growth inhibition of human HCT116 cells by sulforhodamine B assay; outline: as §1
MDA-MB-231 = assay: Growth inhibition of human MDA-MB-231 cells by sulforhodamine B assay; outline: as §1
OVCAR-8 = assay: Growth inhibition of human OVCAR8 cells by sulforhodamine B assay; outline: as §1
NCI-H522 = assay: Growth inhibition of human NCI-H522 cells by sulforhodamine B assay; outline: as §1
A549 = assay: Growth inhibition of human A549 cells by sulforhodamine B assay; outline: as §2
SNB-19 = assay: Growth inhibition of human SNB19 cells by sulforhodamine B assay; outline: as §1
NCI/ADR-RES = assay: Growth inhibition of human NCI/ADR-RES cells by sulforhodamine B assay; outline: as §1
SN12C = assay: Growth inhibition of human SN12C cells by sulforhodamine B assay; outline: as §1
ACHN = assay: Growth inhibition of human ACHN cells by sulforhodamine B assay; outline: as §1
HL-60(TB) = assay: Growth inhibition of human HL-60(TB) cells by sulforhodamine B assay; outline: as §1
SF-539 = assay: Growth inhibition of human SF539 cells by sulforhodamine B assay; outline: as §1
[3] = read-out: LC50 (the source's name)

## COc1ccc(CN2C(=O)C(O)(C3C(=O)NC(=N)N3C)c3ccccc32)cc1 (centres undefined)
RXF 393
  GI50: 7.4 µM
RXF 393; [3]
  CC50: > 100 µM
NCI-H226
  GI50: 38.4 µM
NCI-H226; [3]
  CC50: > 100 µM
BT-549
  GI50: 8.45 µM
  LC50: 97 µM
LOX IMVI
  GI50: 8.09 µM
LOX IMVI; [3]
  CC50: > 100 µM
OVCAR-5
  GI50: 42.1 µM
OVCAR-5; [3]
  CC50: > 100 µM
COLO 205
  GI50: 19.9 µM
COLO 205; [3]
  CC50: > 100 µM
SK-MEL-5
  GI50: 37.3 µM
SK-MEL-5; [3]
  CC50: > 100 µM
A498
  GI50: > 100 µM
A498; [3]
  CC50: > 100 µM
CAKI-1
  GI50: 53.9 µM
CAKI-1; [3]
  CC50: > 100 µM
T47D
  GI50: 32 µM
  LC50: > 100 µM
OVCAR-3
  GI50: 2.29 µM
OVCAR-3; [3]
  CC50: 30.1 µM
[1]
  GI50: 2.87 µM
[1]; [3]
  CC50: > 100 µM
PC-3
  GI50: 46.9 µM
PC-3; [3]
  CC50: > 100 µM
K562
  GI50: 3.73 µM
K562; [3]
  CC50: > 100 µM
DU-145
  GI50: 21.4 µM
DU-145; [3]
  CC50: > 100 µM
786-0
  GI50: 23 µM
786-0; [3]
  CC50: > 100 µM
HCC 2998
  GI50: 12.8 µM
  LC50: 63.9 µM
UO-31
  GI50: 83.2 µM
UO-31; [3]
  CC50: > 100 µM
TK-10
  GI50: > 100 µM
TK-10; [3]
  CC50: > 100 µM
KM12
  GI50: 2.87 µM
KM12; [3]
  CC50: 80.4 µM
CCRF-CEM
  GI50: 2.18 µM
CCRF-CEM; [3]
  CC50: > 100 µM
SW-620
  GI50: 4.12 µM
SW-620; [3]
  CC50: > 100 µM
SNB-75
  GI50: 28.8 µM
SNB-75; [3]
  CC50: > 100 µM
NCI-H322M
  GI50: 41.1 µM
NCI-H322M; [3]
  CC50: > 100 µM
EKVX
  GI50: 71.7 µM
  LC50: > 100 µM
MCF7
  GI50: 6.93 µM
  LC50 (concentration killing 50% of starting cells): > 100 µM
MOLT-4
  GI50: 4.79 µM
MOLT-4; [3]
  CC50: > 100 µM
SF-268
  GI50: 5 µM
SF-268; [3]
  CC50: > 100 µM
M14
  GI50: 4.93 µM
  LC50: > 100 µM
[2]
  GI50: 60.3 µM
[2]; [3]
  CC50: > 100 µM
SK-MEL-2
  GI50: 95.2 µM
SK-MEL-2; [3]
  CC50: > 100 µM
UACC-62
  GI50: 27.7 µM
UACC-62; [3]
  CC50: > 100 µM
NCI-H23
  GI50: 13.9 µM
  LC50: > 100 µM
HCT-15
  GI50: 11.8 µM
  LC50 (concentration killing 50% of starting cells): > 100 µM
MDA-MB-468
  GI50: 11.6 µM
  LC50 (concentration causing 50% net cell kill): > 100 µM
SK-MEL-28
  GI50: 36.9 µM
SK-MEL-28; [3]
  CC50: > 100 µM
Malme-3M
  GI50: 27.4 µM
Malme-3M; [3]
  CC50: > 100 µM
IGROV-1
  GI50: 3.26 µM
IGROV-1; [3]
  CC50: > 100 µM
SF-295
  GI50: 26 µM
SF-295; [3]
  CC50: > 100 µM
SK-OV-3
  GI50: 45.5 µM
SK-OV-3; [3]
  CC50: > 100 µM
MDA-MB-435
  GI50: 10.6 µM
MDA-MB-435; [3]
  CC50: > 100 µM
UACC-257
  GI50: 6.28 µM
  LC50: > 100 µM
HOP-62
  GI50: 4.31 µM
HOP-62; [3]
  CC50: > 100 µM
HT-29
  GI50: 4.06 µM
  LC50: > 100 µM
OVCAR-4
  GI50: 7.13 µM
OVCAR-4; [3]
  CC50: > 100 µM
NCI-H460
  GI50: 29 µM
  LC50: > 100 µM
HCT-116
  GI50: 2.4 µM
  LC50: > 100 µM
MDA-MB-231
  GI50: 19.4 µM
MDA-MB-231; [3]
  CC50: > 100 µM
OVCAR-8
  GI50: 3.52 µM
OVCAR-8; [3]
  CC50: > 100 µM
NCI-H522
  GI50: 3.65 µM
  LC50 (concentration killing 50% of cells): > 100 µM
A549
  GI50: 43.6 µM
  LC50: > 100 µM
SNB-19
  GI50: 30.6 µM
SNB-19; [3]
  CC50: > 100 µM
NCI/ADR-RES
  GI50: 1.99 µM
NCI/ADR-RES; [3]
  CC50: > 100 µM
SN12C
  GI50: > 100 µM
SN12C; [3]
  CC50: > 100 µM
ACHN
  GI50: > 100 µM
ACHN; [3]
  CC50: > 100 µM
HL-60(TB)
  GI50: 4.91 µM
  LC50: > 100 µM
SF-539
  GI50: 3.73 µM
SF-539; [3]
  CC50: > 100 µM
